Experimental findings from ChEMBL document CHEMBL2331324, “Synthesis and biological evaluation of guanidino analogues of roscovitine” (Eur J Med Chem, 2013) are described below.

Assay [1] deals with Mitogen-activated protein kinase kinase kinase 11 (Homo sapiens) (UniProt Q16584). As to the kind of experiment: Inhibition of recombinant MLK3 (unknown origin) assessed as residual activity using [gamma-33P]ATP as substrate at 1 uM. The method in brief: (§1)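 Selectivity panel run under previously published conditions. Screened at 1 μM in duplicate. Reactions started with [γ-33P]ATP (800 cpm/pmol) at 5, 20 or 50 μM, chosen to be at or below each enzyme's ATP Km. Stopped with phosphoric acid, spotted onto P81 filters. Result expressed as residual kinase activity.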

Assay [2] concerns the target Serine/threonine-protein kinase 3 (Homo sapiens) (UniProt Q13188). As to the kind of experiment: Inhibition of recombinant MST2 (unknown origin) assessed as residual activity using [gamma-33P]ATP as substrate at 1 uM. The method in brief: as §1
For assay [3], the target named is Tyrosine-protein kinase CSK (Homo sapiens) (UniProt P41240). As to the kind of experiment: Inhibition of recombinant CSK (unknown origin) assessed as residual activity using [gamma-33P]ATP as substrate at 1 uM. The method in brief: (§2)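 Recombinant kinase panel screened at 1 µM in duplicate. Reactions started with [γ-33P]ATP (800 cpm/pmol) at 5, 20 or 50 µM, chosen to sit at or below each enzyme's ATP Km. Stopped with phosphoric acid and spotted onto P81 filters. Result given as residual kinase activity.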

Assay [4] has as its target Serine/threonine-protein kinase PAK 5 (Homo sapiens) (UniProt Q9P286). As to the kind of experiment: Inhibition of recombinant PAK5 (unknown origin) assessed as residual activity using [gamma-33P]ATP as substrate at 1 uM.
Assay [5] addresses Serine/threonine-protein kinase Chk2 (Homo sapiens) (UniProt O96017). As to the kind of experiment: Inhibition of recombinant CHK2 (unknown origin) assessed as residual activity using [gamma-33P]ATP as substrate at 1 uM. In outline:
as §2

Assay [6] addresses Insulin receptor (Homo sapiens) (UniProt P06213). As to the kind of experiment: Inhibition of recombinant IR (unknown origin) assessed as residual activity using [gamma-33P]ATP as substrate at 1 uM. In outline:
as §2

Assay [7] deals with Mitogen-activated protein kinase kinase kinase 9 (Homo sapiens) (UniProt P80192). As to the kind of experiment: Inhibition of recombinant MLK1 (unknown origin) assessed as residual activity using [gamma-33P]ATP as substrate at 1 uM. In outline:
as §1

Assay [8] has as its target Cyclin-dependent kinase 2/cyclin E1 (Homo sapiens, UniProt P24941). As to the kind of experiment: Inhibition of recombinant CDK2/cyclin E (unknown origin) using histone H1 as substrate in presence of [gamma-33P]ATP. Format: protein-complex assay.
Assay [9] addresses Homeodomain-interacting protein kinase 3 (Homo sapiens) (UniProt Q9H422). As to the kind of experiment: Inhibition of recombinant HIPK3 (unknown origin) assessed as residual activity using [gamma-33P]ATP as substrate at 1 uM. The method in brief:
as §2

Assay [10] concerns the target Tyrosine-protein kinase Yes (Homo sapiens) (UniProt P07947). As to the kind of experiment: Inhibition of recombinant YES1 (unknown origin) assessed as residual activity using [gamma-33P]ATP as substrate at 1 uM. The method in brief: (§3)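 Kinase panel screen with each compound at 1 µM, in duplicate. Reactions were started with [γ-33P]ATP (800 cpm/pmol) at 5, 20 or 50 µM, chosen per enzyme to be at or below its ATP Km. Reactions were stopped with phosphoric acid and spotted onto P81 filters. Results are given as residual kinase activity.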

In assay [11] the target is Serine/threonine-protein kinase Nek2 (Homo sapiens) (UniProt P51955). As to the kind of experiment: Inhibition of recombinant NEK2a (unknown origin) assessed as residual activity using [gamma-33P]ATP as substrate at 1 uM. The method in brief:
as §1

For assay [12], the target named is Dual specificity tyrosine-phosphorylation-regulated kinase 1A (Homo sapiens) (UniProt Q13627). As to the kind of experiment: Inhibition of recombinant DYRK1A (unknown origin) assessed as residual activity using [gamma-33P]ATP as substrate at 1 uM. The method in brief:
as §2

Assay [13] deals with Serine/threonine-protein kinase Chk1 (Homo sapiens) (UniProt O14757). As to the kind of experiment: Inhibition of recombinant CHK1 (unknown origin) assessed as residual activity using [gamma-33P]ATP as substrate at 1 uM. In outline:
as §2

For assay [14], the target named is Insulin receptor-related protein (Homo sapiens) (UniProt P14616). As to the kind of experiment: Inhibition of recombinant IRR (unknown origin) assessed as residual activity using [gamma-33P]ATP as substrate at 1 uM. The method in brief: as §2
Assay [15] concerns the target Maternal embryonic leucine zipper kinase (Homo sapiens) (UniProt Q14680). As to the kind of experiment: Inhibition of recombinant MELK (unknown origin) assessed as residual activity using [gamma-33P]ATP as substrate at 1 uM. The method in brief:
as §1

Assay [16] addresses Mitogen-activated protein kinase kinase kinase kinase 2 (Homo sapiens) (UniProt Q12851). As to the kind of experiment: Inhibition of recombinant GCK (unknown origin) assessed as residual activity using [gamma-33P]ATP as substrate at 1 uM. The method in brief: as §2
Assay [17] has as its target Serine/threonine-protein kinase BRSK1 (Homo sapiens) (UniProt Q8TDC3). As to the kind of experiment: Inhibition of recombinant BRSK1 (unknown origin) assessed as residual activity using [gamma-33P]ATP as substrate at 1 uM. The method in brief:
as §2

For assay [18], the system named is MCF7. As to the kind of experiment: Cytotoxicity against human MCF7 cells assessed as inhibition of cell viability after 72 hrs by calcien AM dye based fluorescence analysis. Format: functional. The conditions noted are these: MCF7, 72 h. In outline: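 MCF7 cells grown in DMEM with 10% FBS, 2 mM glutamine, penicillin and streptomycin at 37 °C and 5% CO2. About 10,000 cells per well, left 4 h, then a concentration range added in triplicate, DMSO ≤0.5% final. After 72 h, 1 µg/ml calcein AM (final) for 1 h; fluorescence read at 485/538 nm. Viability given as % of control; IC50 read graphically from dose-response curves; mean of ≥3 independent experiments.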

The target of assay [19] is Ephrin type-A receptor 2 (Homo sapiens) (UniProt P29317). As to the kind of experiment: Inhibition of recombinant EPH-A2 (unknown origin) assessed as residual activity using [gamma-33P]ATP as substrate at 1 uM. The method in brief: as §2
Assay [20] concerns the target Inhibitor of nuclear factor kappa-B kinase subunit epsilon (Homo sapiens) (UniProt Q14164). As to the kind of experiment: Inhibition of recombinant IKKepsilon (unknown origin) assessed as residual activity using [gamma-33P]ATP as substrate at 1 uM. In outline:
as §2

Assay [21] has as its target SRSF protein kinase 1 (Homo sapiens) (UniProt Q96SB4). As to the kind of experiment: Inhibition of recombinant SRPK1 (unknown origin) assessed as residual activity using [gamma-33P]ATP as substrate at 1 uM. The method in brief: as §3
The target in assay [22] is RAC-beta serine/threonine-protein kinase (Homo sapiens) (UniProt P31751). As to the kind of experiment: Inhibition of recombinant PKB beta (unknown origin) assessed as residual activity using [gamma-33P]ATP as substrate at 1 uM. The method in brief: as §1
For assay [23], the species on record is Homo sapiens. As to the kind of experiment: Inhibition of recombinant VEGFR (unknown origin) assessed as residual activity using [gamma-33P]ATP as substrate at 1 uM. In outline: as §3
Assay [24] deals with Cyclin-dependent kinase 2/cyclin A (Homo sapiens) (UniProt P24941+P20248+P78396). As to the kind of experiment: Inhibition of recombinant CDK2/cyclin A (unknown origin) assessed as residual activity using [gamma-33P]ATP as substrate at 1 uM. The assay is classed as protein-complex assay. The method in brief: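 CDK2/cyclin A included in the radiometric panel at 1 µM in duplicate. Reactions started with [γ-33P]ATP (800 cpm/pmol) at 5, 20 or 50 µM, at or below the enzyme's ATP Km. Stopped with phosphoric acid, spotted onto P81 filters; result given as residual kinase activity.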

Sequence of Mitogen-activated protein kinase kinase kinase 9 (Homo sapiens) (P80192 whole entry, looked up): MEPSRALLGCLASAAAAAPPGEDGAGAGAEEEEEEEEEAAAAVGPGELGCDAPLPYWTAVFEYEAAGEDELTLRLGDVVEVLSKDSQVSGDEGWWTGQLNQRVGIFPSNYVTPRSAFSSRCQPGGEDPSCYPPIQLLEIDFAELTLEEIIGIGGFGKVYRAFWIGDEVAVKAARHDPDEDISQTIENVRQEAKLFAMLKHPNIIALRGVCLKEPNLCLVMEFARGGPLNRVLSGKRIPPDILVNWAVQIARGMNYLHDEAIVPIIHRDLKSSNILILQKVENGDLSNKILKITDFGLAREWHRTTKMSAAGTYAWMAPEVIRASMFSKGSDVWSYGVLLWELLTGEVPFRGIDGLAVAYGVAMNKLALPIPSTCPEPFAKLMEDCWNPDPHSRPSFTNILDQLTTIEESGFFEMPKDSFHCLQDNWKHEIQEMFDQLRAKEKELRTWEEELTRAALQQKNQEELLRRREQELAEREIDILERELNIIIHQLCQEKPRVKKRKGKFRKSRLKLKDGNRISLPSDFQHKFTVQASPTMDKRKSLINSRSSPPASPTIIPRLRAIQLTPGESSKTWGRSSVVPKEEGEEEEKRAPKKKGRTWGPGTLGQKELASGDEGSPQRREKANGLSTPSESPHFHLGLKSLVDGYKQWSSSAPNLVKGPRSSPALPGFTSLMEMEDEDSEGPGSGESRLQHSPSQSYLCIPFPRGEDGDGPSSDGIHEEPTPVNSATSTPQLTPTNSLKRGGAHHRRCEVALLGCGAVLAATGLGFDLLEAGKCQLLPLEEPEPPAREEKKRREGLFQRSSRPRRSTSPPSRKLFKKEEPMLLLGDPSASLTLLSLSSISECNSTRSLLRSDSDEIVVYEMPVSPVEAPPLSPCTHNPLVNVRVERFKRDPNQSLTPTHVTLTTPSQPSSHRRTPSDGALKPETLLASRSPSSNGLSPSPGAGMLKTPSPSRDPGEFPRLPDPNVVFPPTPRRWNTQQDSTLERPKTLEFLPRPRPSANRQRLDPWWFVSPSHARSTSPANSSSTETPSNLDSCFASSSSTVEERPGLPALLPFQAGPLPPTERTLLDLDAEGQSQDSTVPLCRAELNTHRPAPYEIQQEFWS
Sequence of Serine/threonine-protein kinase PAK 5 (Homo sapiens) (Q9P286 whole entry, looked up): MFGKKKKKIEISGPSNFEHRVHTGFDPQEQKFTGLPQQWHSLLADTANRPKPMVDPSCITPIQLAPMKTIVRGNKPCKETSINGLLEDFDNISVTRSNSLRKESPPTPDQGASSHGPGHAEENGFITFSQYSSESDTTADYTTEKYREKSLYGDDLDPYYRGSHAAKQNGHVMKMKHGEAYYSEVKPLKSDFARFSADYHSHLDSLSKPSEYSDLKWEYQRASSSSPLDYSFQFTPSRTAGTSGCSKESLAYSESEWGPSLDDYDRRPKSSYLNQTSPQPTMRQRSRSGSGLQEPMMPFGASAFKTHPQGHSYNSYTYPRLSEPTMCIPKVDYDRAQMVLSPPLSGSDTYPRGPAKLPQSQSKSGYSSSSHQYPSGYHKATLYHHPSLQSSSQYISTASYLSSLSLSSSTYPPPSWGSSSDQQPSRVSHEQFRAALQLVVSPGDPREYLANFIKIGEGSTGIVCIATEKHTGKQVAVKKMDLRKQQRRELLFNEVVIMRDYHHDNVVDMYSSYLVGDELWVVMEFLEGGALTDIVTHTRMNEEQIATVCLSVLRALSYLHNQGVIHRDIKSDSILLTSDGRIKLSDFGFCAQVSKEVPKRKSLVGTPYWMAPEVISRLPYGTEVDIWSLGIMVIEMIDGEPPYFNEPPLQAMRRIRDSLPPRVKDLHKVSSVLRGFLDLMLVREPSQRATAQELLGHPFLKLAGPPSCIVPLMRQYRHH
Sequence of Serine/threonine-protein kinase BRSK1 (Homo sapiens) (Q8TDC3 whole entry): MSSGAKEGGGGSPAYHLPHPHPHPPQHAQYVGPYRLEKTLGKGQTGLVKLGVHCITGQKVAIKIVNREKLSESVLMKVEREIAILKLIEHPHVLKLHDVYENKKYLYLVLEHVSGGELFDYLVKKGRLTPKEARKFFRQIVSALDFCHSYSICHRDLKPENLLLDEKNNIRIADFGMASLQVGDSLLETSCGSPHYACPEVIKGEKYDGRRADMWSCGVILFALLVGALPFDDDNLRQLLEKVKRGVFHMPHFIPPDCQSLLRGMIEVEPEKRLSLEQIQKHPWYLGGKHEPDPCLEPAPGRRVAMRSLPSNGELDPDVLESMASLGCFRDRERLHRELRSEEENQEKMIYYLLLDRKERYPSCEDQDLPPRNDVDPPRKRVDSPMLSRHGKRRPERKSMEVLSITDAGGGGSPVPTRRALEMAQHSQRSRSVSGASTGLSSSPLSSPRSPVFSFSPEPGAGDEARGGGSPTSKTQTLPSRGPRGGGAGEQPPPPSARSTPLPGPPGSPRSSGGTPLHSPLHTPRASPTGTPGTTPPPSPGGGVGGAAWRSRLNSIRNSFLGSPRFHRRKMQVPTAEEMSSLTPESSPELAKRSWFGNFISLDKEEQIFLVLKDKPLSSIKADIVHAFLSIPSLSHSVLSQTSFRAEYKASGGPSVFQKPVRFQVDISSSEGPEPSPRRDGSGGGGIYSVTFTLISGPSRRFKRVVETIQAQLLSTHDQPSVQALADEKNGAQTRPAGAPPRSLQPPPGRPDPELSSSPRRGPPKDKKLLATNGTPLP
Sequence of Serine/threonine-protein kinase Chk2 (Homo sapiens) (O96017 whole entry): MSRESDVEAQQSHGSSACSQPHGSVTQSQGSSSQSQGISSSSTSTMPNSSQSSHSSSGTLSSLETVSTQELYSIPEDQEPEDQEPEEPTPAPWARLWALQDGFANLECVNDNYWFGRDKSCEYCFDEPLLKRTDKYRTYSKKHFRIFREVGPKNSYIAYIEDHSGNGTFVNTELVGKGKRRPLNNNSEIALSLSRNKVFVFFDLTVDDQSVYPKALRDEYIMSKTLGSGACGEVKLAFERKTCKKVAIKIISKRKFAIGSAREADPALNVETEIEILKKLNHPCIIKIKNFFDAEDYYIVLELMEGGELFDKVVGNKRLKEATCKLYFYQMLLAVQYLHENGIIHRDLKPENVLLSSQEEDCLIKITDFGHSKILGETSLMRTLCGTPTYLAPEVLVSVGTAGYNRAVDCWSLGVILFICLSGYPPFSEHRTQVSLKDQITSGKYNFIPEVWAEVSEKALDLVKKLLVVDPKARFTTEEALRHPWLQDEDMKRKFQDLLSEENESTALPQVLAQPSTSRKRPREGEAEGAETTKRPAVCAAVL
Sequence of Insulin receptor (Homo sapiens) (P06213 28-758 limits assumed): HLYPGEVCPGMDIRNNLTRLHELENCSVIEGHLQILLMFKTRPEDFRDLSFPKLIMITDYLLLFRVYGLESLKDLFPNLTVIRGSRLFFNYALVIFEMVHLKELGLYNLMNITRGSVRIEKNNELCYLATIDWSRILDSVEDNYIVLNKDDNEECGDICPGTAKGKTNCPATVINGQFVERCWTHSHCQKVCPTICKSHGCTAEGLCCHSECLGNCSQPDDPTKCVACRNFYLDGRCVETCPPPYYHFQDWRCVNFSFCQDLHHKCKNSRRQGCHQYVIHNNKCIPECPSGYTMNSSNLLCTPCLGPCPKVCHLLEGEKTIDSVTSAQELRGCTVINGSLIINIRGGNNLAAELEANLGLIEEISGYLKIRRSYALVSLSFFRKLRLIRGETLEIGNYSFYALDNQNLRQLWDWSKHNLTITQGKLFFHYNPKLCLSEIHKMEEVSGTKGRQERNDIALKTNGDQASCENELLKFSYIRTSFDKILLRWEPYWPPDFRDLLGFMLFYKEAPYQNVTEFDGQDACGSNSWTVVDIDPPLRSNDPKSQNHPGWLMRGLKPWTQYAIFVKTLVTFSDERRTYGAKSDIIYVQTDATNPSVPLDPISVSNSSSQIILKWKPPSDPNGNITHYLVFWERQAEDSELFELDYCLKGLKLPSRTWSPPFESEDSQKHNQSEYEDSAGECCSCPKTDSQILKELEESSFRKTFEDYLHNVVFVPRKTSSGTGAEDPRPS
Sequence of Insulin receptor (Homo sapiens) (P06213 763-1382 limits assumed): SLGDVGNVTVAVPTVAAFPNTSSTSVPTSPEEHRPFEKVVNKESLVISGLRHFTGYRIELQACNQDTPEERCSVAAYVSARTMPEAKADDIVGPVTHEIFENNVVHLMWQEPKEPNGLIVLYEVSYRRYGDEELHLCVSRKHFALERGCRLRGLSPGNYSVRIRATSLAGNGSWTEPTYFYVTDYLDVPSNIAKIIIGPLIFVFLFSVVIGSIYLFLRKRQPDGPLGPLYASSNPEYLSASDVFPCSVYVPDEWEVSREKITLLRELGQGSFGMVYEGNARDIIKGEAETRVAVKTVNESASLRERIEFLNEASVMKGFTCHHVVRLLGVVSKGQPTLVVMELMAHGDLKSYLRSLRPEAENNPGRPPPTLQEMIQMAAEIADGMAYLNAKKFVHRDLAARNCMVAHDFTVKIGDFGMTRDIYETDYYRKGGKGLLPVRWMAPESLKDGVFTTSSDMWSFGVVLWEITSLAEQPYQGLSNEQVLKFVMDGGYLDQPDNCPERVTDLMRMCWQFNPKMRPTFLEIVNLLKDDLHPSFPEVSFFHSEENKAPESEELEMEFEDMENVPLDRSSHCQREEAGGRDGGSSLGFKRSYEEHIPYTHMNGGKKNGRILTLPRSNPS
Sequence of Serine/threonine-protein kinase Nek2 (Homo sapiens) (P51955 whole entry): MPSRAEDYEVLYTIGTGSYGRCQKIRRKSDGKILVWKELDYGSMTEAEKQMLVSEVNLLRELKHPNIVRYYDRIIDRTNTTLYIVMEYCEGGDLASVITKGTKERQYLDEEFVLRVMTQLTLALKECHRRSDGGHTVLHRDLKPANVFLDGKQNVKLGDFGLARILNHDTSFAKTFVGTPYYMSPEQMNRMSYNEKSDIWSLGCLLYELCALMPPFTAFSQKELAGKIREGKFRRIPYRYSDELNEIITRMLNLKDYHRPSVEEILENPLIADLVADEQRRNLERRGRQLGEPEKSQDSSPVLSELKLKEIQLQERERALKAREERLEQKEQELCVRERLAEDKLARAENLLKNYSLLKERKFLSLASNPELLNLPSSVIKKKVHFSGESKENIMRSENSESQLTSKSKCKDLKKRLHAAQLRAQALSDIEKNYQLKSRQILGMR

In the case of `CC[C@@H](CO)Nc1nc(NC(=N)N)c2ncn(C(C)C)c2n1`, the Activity in [1] was 37%; in [2], 43%; in [3], 59%; in assay [4], 15%; in [5] it was 42%; in [6], 3%. Further, the Activity in assay [7] turned out to be 31%; in assay [9], 24%; in assay [10], 11%; in [11] it was 57%; in assay [12], 1%; in assay [13] it was 46%. Further, the Activity was found to be 16% in [14]; 19% in [15]; 10% in assay [16]; 45% in assay [17]; 17% in assay [19]; 52% in [20]. For the same compound, the Activity in assay [21] turned out to be 14%; in [22], 103%; in assay [23], 4%; in [24], 7%. The IC50 was 37 nM in assay [8] and 1600 nM in assay [18].

Regarding `CC[C@H](CO)Nc1nc(NC(=N)N)c2ncn(C(C)C)c2n1`, the Activity in [1] is 37%; in assay [2] it was 35%; in assay [3], 58%; in assay [4], 18%; in assay [5], 59%; in assay [6] it was 5%. The Activity in assay [7] turned out to be 25%; in assay [9] it was 38%; in assay [10] it was 13%; in assay [11], 73%; in assay [12] it was 1%; in assay [13], 58%. Further, the Activity in assay [14] was 19%; in [15], 27%; in assay [16], 15%; in assay [17] it was 44%; in assay [19], 22%; in assay [20], 66%. Moreover, the Activity in [21] was determined as 22%; in assay [22], 111%; in assay [23] it was 6%; in assay [24], 5%. Further, the IC50 in assay [8] came to 140 nM; in assay [18] it was 4500 nM.
